Hits are enriched below; roughly 2.5% of the tested compounds scored in any of these assays.
H9c2 TAG inh: inhibitors of triacylglycerol accumulation; H9c2 cells, Nile Red lipid (TAG) fluorescence; cells loaded with 200 µM oleic acid; inhibition, % at 12.5 µM; hit rate 0.66% among 230,000; AID 651582;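 active = pattern-corrected inhibition of lipid staining of at least 50% with the nuclear-stain viability signal not falling by more than 50%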
Vif inh: HIV Vif inhibition; HEK293T cells, Vif self-association by quenched fluorescence, imaging, 24 h; inhibition, % at 7.49 µM; hit rate 0.35% among 340,000; in the data active = inhibition above about 50%, passing the limit was not always enough
SMARCA2 act: activators of SMARCA2 function. MG213 cells, MMTV-luciferase reporter, dexamethasone, overnight. activation, % at 9.1 µM. hit rate 1% among 370,000; in the data active = activation above about 7.8%
SR-BI HDL uptake: inhibitors of mouse SR-BI mediated HDL lipid uptake | hit rate 0.96% among 320,000 | AID 488896 | Q61009 | ldlA[mSR-BI] CHO cells, DiI-HDL uptake fluorescence, 3 h | inhibition, % at 12.5 µM;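 active = mean replicate inhibition of at least 70% and a set share of replicates each scoring 70 or more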
Target sequence (Q61009 whole entry, looked up): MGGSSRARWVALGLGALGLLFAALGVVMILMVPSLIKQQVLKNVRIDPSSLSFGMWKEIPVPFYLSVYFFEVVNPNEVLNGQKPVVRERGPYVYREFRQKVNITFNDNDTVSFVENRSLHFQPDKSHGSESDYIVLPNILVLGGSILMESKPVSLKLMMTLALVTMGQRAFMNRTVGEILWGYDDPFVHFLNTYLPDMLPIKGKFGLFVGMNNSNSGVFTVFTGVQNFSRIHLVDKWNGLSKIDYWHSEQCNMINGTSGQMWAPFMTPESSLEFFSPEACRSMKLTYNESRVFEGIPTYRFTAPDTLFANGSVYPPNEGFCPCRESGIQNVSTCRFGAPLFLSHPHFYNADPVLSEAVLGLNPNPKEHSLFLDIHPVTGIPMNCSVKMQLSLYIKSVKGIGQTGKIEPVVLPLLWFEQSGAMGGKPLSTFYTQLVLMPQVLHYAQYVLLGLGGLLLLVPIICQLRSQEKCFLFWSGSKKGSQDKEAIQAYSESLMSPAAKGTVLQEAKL
SR-BI uptake up: activators of SR-BI mediated HDL lipid uptake; CHO ldlA[mSR-BI] cells, DiI-HDL uptake fluorescence, 3 h; 100 = double the neutral-control signal; activation, % at 12.5 µM; hit rate 0.096% among 320,000; AID 504775;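 active = mean replicate activation of at least 60% and every replicate at or above 60%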
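Assay system: CHO ldlA[mSR-BI] cells, LDL receptor-null, SR-BI overexpressing; medium: Ham's F12 with 0.5% BSA, HEPES 25 mM, pH 7.4; also added: DiI-HDL 10 µg/mL; timing: 3 h uptake period with compound, 37 °C; signal: DiI fluorescence, bottom read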
SMARCA2 conf: confirmation of SMARCA2 (BRM) function activators | shares compounds with SMARCA2 act | MG213 cells, MMTV-luciferase with dexamethasone, luminescence, overnight; MG213 cells expressing E1A, Rb sequestered; DMSO wells 0%, reference activator 100% | activation, % at 9.1 µM | hit rate 30% among 3,500;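 active = activation above its plate's cutoff, the mean activation of tested wells plus 3 SD, cut at about 7.9% in these data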
GAL4-VP16 Luc: GAL4-VP16 reporter activation counter-screen; shares compounds with SMARCA2 act; HEK293 GAL4-VP16 pG5luc reporter, luciferase luminescence; scaled: DMSO wells 0%, SAHA wells 100%; activation, % at 9.1 µM; hit rate 41% among 3,500;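 active = activation above the solvent-only control well mean plus 3 SD, averaged across control plates, cut at about 5.2% in these data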
Hits are given with their value.

CC(=O)Nc1ccc(S(=O)(=O)N2Cc3cnnn3-c3ccccc3C2C#N)cc1 (stereo not drawn) was read as H9c2 TAG inh inactive, SMARCA2 act 9.7, SR-BI HDL uptake inactive, SR-BI uptake up inactive, SMARCA2 conf inactive and GAL4-VP16 Luc inactive.
COCCNC(=O)N1[C@H]2CC[C@@H]1C(C(=O)OC)=C(c1ccc(OC(F)(F)F)cc1)C2 was read as H9c2 TAG inh inactive, Vif inh inactive, SMARCA2 act inactive, SR-BI HDL uptake inactive and SR-BI uptake up inactive.
`O=c1c2ccccc2nc(/C=C/c2ccc([N+](=O)[O-])o2)n1-c1ccc(O)cc1` gave Vif inh inactive, SMARCA2 act 9.5, SR-BI HDL uptake inactive, SR-BI uptake up inactive, SMARCA2 conf inactive and GAL4-VP16 Luc inactive.
Screening CN(C)C(=O)Oc1cccc2c(OC(=O)N(C)C)cccc12 returned H9c2 TAG inh inactive, Vif inh inactive, SMARCA2 act inactive, SR-BI HDL uptake inactive and SR-BI uptake up inactive.
`Cc1cc(C(=O)CS(=O)(=O)c2ccccc2)cc(C)c1OC(=O)N(C)C` gave H9c2 TAG inh inactive, Vif inh inactive, SMARCA2 act 13, SR-BI HDL uptake inactive, SR-BI uptake up inactive, SMARCA2 conf inactive and GAL4-VP16 Luc 8.8.
O=C(NC1CN2CCC1CC2)c1cc(-c2ccc(Cl)cc2)nc2ccccc12 (stereo not drawn) was read as SMARCA2 act 11, SMARCA2 conf inactive and GAL4-VP16 Luc inactive.
For Cc1nc2ccccc2c(=O)n1-c1ccc(Br)cn1 the results were H9c2 TAG inh inactive, Vif inh inactive, SMARCA2 act inactive, SR-BI HDL uptake inactive and SR-BI uptake up inactive.
`O=[N+]([O-])c1ccc(N2CCOCC2)c2cccnc12` gave H9c2 TAG inh inactive, Vif inh inactive, SMARCA2 act inactive, SR-BI HDL uptake inactive and SR-BI uptake up inactive.
Screening COc1ccc2c(c1)/C(=C/c1cnc[nH]1)C(=O)N2 returned H9c2 TAG inh inactive, Vif inh inactive, SMARCA2 act 17, SR-BI HDL uptake inactive, SR-BI uptake up inactive, SMARCA2 conf 11 and GAL4-VP16 Luc inactive.
Screening COc1cccc(-n2c(CN3CCOCC3)nc3ccc([N+](=O)[O-])cc3c2=O)c1 returned Vif inh inactive, SMARCA2 act 11, SR-BI HDL uptake inactive, SR-BI uptake up inactive, SMARCA2 conf inactive and GAL4-VP16 Luc inactive.
For COc1ccc(CN2C(=O)NC(=O)/C(=C/c3cc(OC)c(OC)c(OC)c3)C2=O)cc1 the results were H9c2 TAG inh inactive, Vif inh inactive, SMARCA2 act inactive, SR-BI HDL uptake inactive and SR-BI uptake up inactive.
Screening CCOC(=O)C1=C(C(=O)OCC)C2(c3ccccc3)c3ccccc3C1(C)N2C (stereo not drawn) returned SMARCA2 act inactive.
For CCc1nn2c(=O)c(F)c(N3CCNCC3)nc2s1 the results were H9c2 TAG inh inactive and SMARCA2 act inactive.
Nc1ccccc1C(=O)OCC(=O)N1CCc2ccccc21 was read as H9c2 TAG inh inactive, Vif inh inactive, SMARCA2 act 8.7, SR-BI HDL uptake inactive, SR-BI uptake up inactive, SMARCA2 conf inactive and GAL4-VP16 Luc 7.5.
For CN(C(=O)Oc1cccc2ccccc12)C1C=CCC1 (stereo not drawn) the results were H9c2 TAG inh inactive, Vif inh inactive, SMARCA2 act 9.9, SR-BI HDL uptake inactive, SR-BI uptake up inactive, SMARCA2 conf inactive and GAL4-VP16 Luc inactive.
For CN(C)C(=O)Oc1ccc(OC(=O)N(C)C)cc1 the results were Vif inh inactive, SMARCA2 act inactive, SR-BI HDL uptake inactive and SR-BI uptake up inactive.
CCn1c(O)c(/C=N/NC(=O)c2ccccc2)c(=O)n(CC)c1=S was read as H9c2 TAG inh inactive, Vif inh inactive, SMARCA2 act 8.1, SMARCA2 conf inactive and GAL4-VP16 Luc inactive.
`CCOC(=O)CC[C@@H]1CC[C@]2(CCCN(Cc3ccccn3)C2)O1` gave SMARCA2 act inactive.
O=C(NC1(C(F)(F)F)Oc2ccccc2O1)N1CCC2(CC1)OCCO2 was read as Vif inh inconclusive, SMARCA2 act inactive, SR-BI HDL uptake inactive and SR-BI uptake up inactive.

Bioassay records deposited in PubChem BioAssay by several laboratories.
